Screening results as filed in PubChem BioAssay.
Sampled rows, rich in hits. Any-hit rate of the full collection: about 1.7%.
CSN deneddyl inh: inhibitors of human CSN-mediated cullin deneddylation | 360,000 tested, 0.38% active | inhibition, % at 12.5 µM | AID 651999 | Purified CSN, SCF-Nedd8-OG deneddylation, fluorescence polarization | Q92905;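 active = pattern-corrected inhibition above about 35%, with an unprinted fluorescence ratio check between 0.5 and 1.5, limit read from the data, passing the limit was not always enough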
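Assay system: Purified human Csn5 enzyme expressed in HEK293T cells | Amount: Enzyme 0.24 nM | Measured by: Fluorescence polarization readout | Medium: Tris/NaCl/DTT buffer, pH 7.5 | Compound dosing: One concentration, 12.5 µM, 0.25% DMSO | Times: 90 min incubation of compound, enzyme and substrate at room temperature | Control set: no-enzyme wells high, enzyme-with-substrate wells low | Read-out: % inhibition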
TPT1 inh: blocks Candida albicans tRNA 2'-phosphotransferase; 300,000 tested, 0.81% active; inhibition, % at 5 µM; recombinant caTPT1, FP RNA substrate dephosphorylation; AID 1962;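 active = inhibition above the mean of all tested compounds plus 3 SD, set per screening campaign, cut at about 24% in these data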
HNF4A DNA FP: change in binding of human HNF4 alpha to DNA. P41235. HNF4a-FITC DNA binding, fluorescence polarization, 1 h. activity change, % at 10 µM. 360,000 tested, 0.3% active. AID 1224865; in the data active = activity change above about 30%, passing the limit was not always enough
IDE act: IDE (human) activation, cell-based; HEK cells, FAbeta-B cleavage, fluorescence polarization; 0% vehicle, 100% cell-free pure enzyme wells; activation, % at 5.96 µM; 340,000 tested, 0.073% active; AID 493087;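 active = activation above the mean of all tested compounds plus 3 SD, set per screening campaign, cut at about 17% in these data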
Target sequence (P14735 whole entry, looked up): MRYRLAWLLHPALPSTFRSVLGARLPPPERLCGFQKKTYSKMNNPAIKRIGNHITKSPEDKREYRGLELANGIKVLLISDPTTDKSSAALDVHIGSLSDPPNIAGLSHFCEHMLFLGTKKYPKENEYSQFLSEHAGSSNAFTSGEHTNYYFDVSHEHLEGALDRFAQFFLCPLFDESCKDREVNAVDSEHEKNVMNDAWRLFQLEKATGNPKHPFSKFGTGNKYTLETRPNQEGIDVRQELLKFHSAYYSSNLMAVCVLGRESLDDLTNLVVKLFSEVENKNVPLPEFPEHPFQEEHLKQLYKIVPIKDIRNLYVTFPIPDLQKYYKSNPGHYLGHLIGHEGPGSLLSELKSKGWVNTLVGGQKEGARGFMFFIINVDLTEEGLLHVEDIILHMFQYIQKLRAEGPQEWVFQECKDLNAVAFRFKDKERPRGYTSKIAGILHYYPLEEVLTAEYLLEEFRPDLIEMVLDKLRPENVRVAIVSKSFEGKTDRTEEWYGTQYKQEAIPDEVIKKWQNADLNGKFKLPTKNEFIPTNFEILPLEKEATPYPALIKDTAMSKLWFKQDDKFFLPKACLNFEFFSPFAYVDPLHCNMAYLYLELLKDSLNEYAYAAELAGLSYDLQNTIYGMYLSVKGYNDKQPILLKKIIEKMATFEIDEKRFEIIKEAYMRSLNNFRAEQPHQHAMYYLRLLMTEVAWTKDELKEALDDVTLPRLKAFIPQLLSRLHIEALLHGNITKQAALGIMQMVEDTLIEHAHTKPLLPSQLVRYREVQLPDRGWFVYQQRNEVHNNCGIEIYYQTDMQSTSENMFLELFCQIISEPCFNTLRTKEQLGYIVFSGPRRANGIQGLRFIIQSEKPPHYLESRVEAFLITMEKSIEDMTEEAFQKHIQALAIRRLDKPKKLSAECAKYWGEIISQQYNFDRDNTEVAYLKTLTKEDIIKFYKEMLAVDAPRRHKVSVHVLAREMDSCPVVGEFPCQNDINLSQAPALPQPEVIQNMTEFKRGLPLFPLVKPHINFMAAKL
Rpn11 inh: inhibitors of human proteasome Rpn11; O00487; inhibition, % at 20 µM; 360,000 tested, 0.59% active; human 26S proteasome, Ub4-pepOG fluorescence polarization; 20S core pre-blocked with epoxomicin;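 active = inhibition at 20 µM, scaled to each plate's controls, above about 33%, limit read from the data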
IDE inh: cellular human IDE inhibition; HEK cells, FAbetaB cleavage, fluorescence polarization; inhibition, % at 5.59 µM; 320,000 tested, 0.41% active;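 active = percent inhibition above the average of all tested compounds plus 3 SD, set per screening campaign, cut at about 16% in these data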;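 also: IDE supplied by intact live HEK cells; FP after avidin binding of uncleaved biotin substrate so inhibition keeps polarization high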
TPT1 inh confirm: confirmation of Candida albicans TPT1 inhibitors; shares compounds with TPT1 inh; recombinant caTPT1, fluorescence polarization, RNase T1 coupled; inhibition, % at 5 µM; 2,400 tested, 74% active;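 active = inhibition above the primary screen limit, the mean inhibition of all tested compounds plus 3 SD, cut at about 25% in these data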
RNase T1 counter: counter-screen for TPT1 inhibitors: inhibitors of Aspergillus oryzae RNase T1; shares compounds with TPT1 inh; RNase T1 cleavage, fluorescence polarization, 1536-well; inhibition, % at 5 µM; 2,400 tested, 83% active;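 active = inhibition above the solvent-only control well mean plus 3 SD, limit set per screening run, cut at about 23% in these data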;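 also: inhibitors block cleavage so intact labeled substrate keeps polarization high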
Each line names hits and unclear results; the compound was inactive in the other large screens (follow-up assays come after a bar, where shown).

CCOc1cc2c(C#N)c(N3CCNCC3)nc(N)c2c(N)n1	none
O=Cc1cc2cc3c(cc2nc1Cl)OCCO3	none (no result: CSN deneddyl inh, HNF4A DNA FP, IDE act, Rpn11 inh)
CCCNC(=O)C[C@@H]1C[C@H]2c3cc(NC(=O)c4ccc5c(c4)OCO5)ccc3O[C@H]2[C@@H](CO)O1	none (no result: TPT1 inh, IDE act, IDE inh)
CC(C)(C)NC(=O)c1nn(Cc2ccccc2)c(=O)c2ccccc12	none
CSC(=NS(=O)(=O)c1ccccc1)NNC(=O)c1c(-c2c(Cl)cccc2Cl)noc1C	none (no result: TPT1 inh, IDE act, IDE inh)
CCOC(=O)c1c(NC(=O)C(C)Sc2cccc[n+]2[O-])sc2c1CCN(Cc1ccccc1)C2 (stereo not given)	TPT1 inh 71 | TPT1 inh confirm 77 | RNase T1 counter 86
COc1ccc(S(=O)(=O)NC(C)C(=O)Nc2ccc3c(c2)OCCO3)cc1OC (stereo not given)	none
Cc1cccc(N=C2NC(=O)/C(=C/c3cccn3C)S2)c1	TPT1 inh 30.7 | TPT1 inh confirm 36.6 | RNase T1 counter 46.0
O=C1/C(=C/N(C(=O)c2ccco2)c2ccc(Cl)cc2)Sc2ccccc21	TPT1 inh 68.9 | TPT1 inh confirm 70.3 | RNase T1 counter 82.4
CCN(CC)c1ccc(/C=N/N=C(N)N)c(O)c1	TPT1 inh 49, IDE act 18 (not shown: Rpn11 inh) | TPT1 inh confirm 93 | RNase T1 counter 103
c1ccc(Oc2ccccc2-c2cc(NCCc3cccnc3)n3nccc3n2)cc1	none (no result: TPT1 inh, IDE act, IDE inh)
Cc1ccc(/C=C2\CCC3=C2OC(N)=C(C#N)C3c2ccc(C)cc2)cc1 (stereo not given)	TPT1 inh 122.2, IDE inh 56.4 (not shown: Rpn11 inh) | TPT1 inh confirm 121.1 | RNase T1 counter 111.9
Cc1c(N=C2N=C(NC(=O)c3cccs3)c3ccccc32)c(=O)n(-c2ccccc2)n1C	TPT1 inh 85 (not shown: Rpn11 inh) | TPT1 inh confirm 113 | RNase T1 counter 113
CCOC(=O)c1[nH]c(C)c(C(=O)OCc2ccccc2F)c1C	none
COc1ccc(C(=O)C[n+]2cc(Br)cc3ccccc32)cc1[N+](=O)[O-]	TPT1 inh 45 | TPT1 inh confirm 39 | RNase T1 counter 56
Cc1cccn2c(=O)c3cc(S(=O)(=O)c4ccccc4)c(=N)n(Cc4ccco4)c3nc12	none
Cc1ccc(S(=O)(=O)c2cc3c(=O)n4ccccc4nc3n(Cc3ccco3)c2=N)cc1C	TPT1 inh 25 (no result: CSN deneddyl inh, HNF4A DNA FP, IDE act, Rpn11 inh) | TPT1 inh confirm inactive | RNase T1 counter inactive
BrC(/C=N/N1CCN(Cc2ccccc2)CC1)=C/c1ccccc1	none
COCCn1c(C)cc(C(=O)COC(=O)c2ccc(NC(=O)CC#N)cc2)c1C	TPT1 inh 52 | TPT1 inh confirm 30 | RNase T1 counter 42
O=C1/C(=C/N(C(=O)c2ccco2)c2ccc(Br)cc2)Sc2ccccc21	TPT1 inh 70.3, Rpn11 inh 51.6 | TPT1 inh confirm 71.0 | RNase T1 counter 84.8
COCCn1c(SCC(=O)NC2(C#N)CCCCC2)nc2ccccc2c1=O	none (no result: TPT1 inh)
C=CCN1/C(=C2/SC(=S)N(C)C2=O)Sc2ccccc21	TPT1 inh 34.8 (no result: CSN deneddyl inh, HNF4A DNA FP, IDE act, Rpn11 inh) | TPT1 inh confirm 59.2 | RNase T1 counter 73.0
N#Cc1c(NC(=O)CSc2nnc(-c3ccncc3)n2CC2CCCO2)sc2c1CCCC2 (stereo not given)	TPT1 inh 115.1 | TPT1 inh confirm inactive | RNase T1 counter inactive
COc1ccc([C@H]2C[C@@H](n3cc(-c4ccc(F)cc4)nn3)[C@H](O)CN2C(=O)C2CCCCC2)cc1	none (no result: TPT1 inh, IDE act, IDE inh)
COc1ccc(/C=C2/SC(c3ccc(C)cc3)=NC2=O)cc1OC	TPT1 inh 112.0 (not shown: Rpn11 inh) | TPT1 inh confirm 80.1 | RNase T1 counter 84.7
CCOc1ccc(NS(=O)(=O)c2c(C)nc3sc(CC)nn3c2=O)cc1	none
